# Source: PubChem BioAssay AID504383 (The Scripps Research Institute Molecular Screening Center, 2011)
# The campaign covered roughly 2,500 compounds. About 1,200 (48%) were called active. The set was probably picked from earlier hits. Some of the results follow. A number with no mark means an inactive call.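 How the source made its calls: active means mean activation above the low control average plus 3 SD, as set in the primary screen (cut at about 12% in these data); inactive means the rest.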
# Biological target: Troponin I, cardiac muscle (Homo sapiens) + Troponin T, cardiac muscle (Homo sapiens) + Troponin C, slow skeletal and cardiac muscles (Homo sapiens) (UniProt P19429+P45379+P63316)
# Experiment: calcium sensitizers of cardiac thin filaments – biochemical, IANBD-TnC fluorescence, triplicate, confirmation (AID 504383);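 further: 0% = DMSO at 0.472 mM calcium and 100% = DMSO at 2.9 mM calcium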
# Conditions: IANBD-labeled cardiac RTF, Ca2+ sensitivity fluorescence; at 7.2 µM; active compounds read high; scaled from EC20 to saturating calcium; tested at EC20 calcium, 0.472 mM
# In short: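 System: Labelled thin filament complex | Technique: Filament fluorescence intensity | Benchmarks: Low control EC20 calcium, high control EC100 calcium | Timing: 15 min at 25 °C | Compound dosing: One dose, 7.2 µM nominal | Probe or stimulus: Ca2+ 0.472 mM, EC20 level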
row,Compound,activation
1,COc1ccc2nc(C)cc(NCc3ccc(F)cc3)c2c1,10.7%
2,COCCOC(=O)/C(=C/c1ccc(OC(=O)c2ccccc2)cc1)C(C)=O,8.35%
3,COc1ccc(Cl)cc1NC(=O)CN(C)C(=O)c1ccc(N2CCCCCC2)c([N+](=O)[O-])c1,59.6% (active)
4,CN(C)c1ccc(/C=C2\C(=N)N3N=C(CC(=O)N4CCCCC4)SC3=NC2=O)cc1,41.6% (active)
5,O=C(c1ccccc1C(=O)N1CCN(c2ccccc2)CC1)N1CCN(c2ccccc2)CC1,0.49%
6,CCCOc1ccc(Cn2c(=O)oc3ccc(C)cc32)cc1OC,23.1% (active)
7,CC(=O)c1ccc(S(=O)(=O)Nc2ccc(C(=O)N3CCC3)cc2)cc1,1.58%
8,CC(=O)n1cc(CO)c2ccccc21,262% (active)
9,CC(C)c1ccc(/C=C2\Oc3c(ccc(O)c3CN3CCN(C)CC3)C2=O)cc1,7.76%
10,Cc1c(C)c2c(OCC(=O)N3CCC(O)CC3)cc3c(c2oc1=O)CCC(C)(C)O3,3.89%
11,Brc1ccc(-c2cn3nc4c(nc3n2)CCCC4)cc1,22.8% (active)
12,C/C(=N\NC(=O)c1cc2c(s1)CCC(C)C2)c1ccc[nH]1 (configuration not stated),5.66%
13,CCOC(=O)COc1c(Cl)cc(C2NC(=S)NC(c3ccccc3)=C2C(C)=O)cc1OC (configuration not stated),10.2%
14,CSCC(O)Cn1[nH]c(=O)c2cc(Cl)c(Cl)cc2c1=O (configuration not stated),8.73%
15,CC1CC1c1ccc(/C=C(\C#N)C(=O)Nc2cccc(Cl)c2Cl)o1 (configuration not stated),22.5% (active)
16,O=c1[nH]c2ccccc2nc1/C=C(\O)c1cccs1,11.4%
17,O=C(Cn1c2[n+](c3ccc(C(F)(F)F)cc31)CCCCC2)Nc1ccccc1,0.79%
18,CCCCc1ccc(NC(=O)N2CCNC(=O)C2CC(=O)Nc2ccsc2C(=O)OC)cc1 (configuration not stated),5.97%
19,CN(C)c1ccc(/C=C/C(=O)c2ccccc2O)cc1,6.07%
20,COc1ccc(C2c3ccc(O)cc3Oc3ncn(Cc4ccccc4)c(=N)c32)cc1OC (configuration not stated),2.66%
21,COc1ccccc1NS(=O)(=O)c1cc(NC(=O)c2cc3ccccc3oc2=O)ccc1C,72.6% (active)
22,CN1C(=O)/C(=C\c2ccc(N(C)C)cc2)OC1=S,223% (active)
23,Fc1ccc(OCc2nnc(SCCN3CCOCC3)o2)cc1,4.25%
24,Nc1c(C(=O)c2ccc(Cl)cc2)sc2nsc(SCCN3CCOCC3)c12,12.7% (active)
25,CCn1c(NC(=O)Nc2cccc(C)c2C)cc2sccc21,12.6% (active)
26,Cc1ccc(NC(=O)C(C)Sc2nnc(C)n2C2CC2)cc1S(=O)(=O)N1CCOCC1 (configuration not stated),7.55%
27,CCOC(=O)CSc1nc2c(c(=O)n(C)c(=O)n2C)n1Cc1ccccc1F,1280% (active)
